Values after ≈ are worked out from the molar mass of the structure shown.
Assays:
[1] = test system: Staphylococcus aureus; assay: Antibacterial activity against Staphylococcus aureus SP-N2 after 16 hrs at 36 degC by microdilution method; type: functional
Method in brief: (§1)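 Broth microdilution per CLSI in Mueller-Hinton broth for staphylococci. Stock solutions were diluted in a 2-fold serial series to final test concentrations. The MIC was read as the lowest concentration that prevented visible bacterial growth after incubation at 36 °C. Mupirocin and amoxicillin were run by the same method as references.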

[2] = test system: Enterococcus faecalis; assay: Antibacterial activity against Enterococcus faecalis ATCC 19433 after 16 hrs at 36 degC by microdilution method; type: functional; conditions: ATCC 19433, 16 h
Method in brief: (§2)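 Broth microdilution in Brain Heart Infusion broth, following NCCLS/CLSI. Test compounds were serially diluted 2-fold from stock. The MIC was the lowest concentration with no visible bacterial growth after incubation at 36 °C. Mupirocin and amoxicillin were tested the same way as references.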

[3] = test system: Staphylococcus aureus; assay: Antibacterial activity against methicillin-resistant Staphylococcus aureus KS2007-6 after 16 hrs at 36 degC by microdilution method; type: functional; method in brief: as §1
[4] = test system: Staphylococcus aureus; assay: Antibacterial activity against Staphylococcus aureus Smith after 16 hrs at 36 degC by microdilution method; type: functional
Method in brief: (§3)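 Broth microdilution in Mueller-Hinton broth, following NCCLS/CLSI. Stock solutions were serially diluted 2-fold to the final test concentrations. The MIC was the lowest concentration that prevented visible growth after incubation at 36 °C. Mupirocin and amoxicillin were reference antibiotics run by the same method.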

[5] = test system: Staphylococcus epidermidis; assay: Antibacterial activity against Staphylococcus epidermidis ATCC 12228 after 16 hrs at 36 degC by microdilution method; type: functional; conditions: ATCC 12228, 16 h; method in brief: as §3
[6] = test system: Enterococcus faecium; assay: Antibacterial activity against Enterococcus faecium ATCC 10541 after 16 hrs at 36 degC by microdilution method; type: functional; conditions: ATCC 10541, 16 h; method in brief: as §2
[7] = test system: Staphylococcus aureus; assay: Antibacterial activity against Staphylococcus aureus GIORGIO after 16 hrs at 36 degC by microdilution method; type: functional; method in brief: as §3
[8] = test system: Staphylococcus aureus; assay: Antibacterial activity against Staphylococcus aureus ATCC 25923 after 16 hrs at 36 degC by microdilution method; type: functional; conditions: ATCC 25923, 16 h; method in brief: as §3
[9] = test system: Staphylococcus aureus; assay: Antibacterial activity against Staphylococcus aureus ATCC 10537 after 16 hrs at 36 degC by microdilution method; type: functional; conditions: ATCC 10537, 16 h; method in brief: as §3
[10] = test system: Staphylococcus aureus; assay: Antibacterial activity against Staphylococcus aureus ATCC 6538P after 16 hrs at 36 degC by microdilution method; type: functional; method in brief: as §3
[11] = Inhibition of Staphylococcus aureus methionyl-tRNA synthetase assessed as decrease in [35S]methionyl-tRNA generation
[12] = test system: Enterococcus faecalis; assay: Antibacterial activity against Enterococcus faecalis ATCC 29212 after 16 hrs at 36 degC by microdilution method; type: functional; conditions: ATCC 29212, 16 h; method in brief: as §2

COCC(CNCc1ccc(Cl)c(Cl)c1)CNc1cc(=O)c2ccccc2[nH]1 (configuration not stated)
MIC [1]: 8 µg/mL (≈ 19 µM)
MIC [2]: 0.5 µg/mL (≈ 1.19 µM)
MIC [3]: 4 µg/mL (≈ 9.52 µM)
MIC [4]: 8 µg/mL (≈ 19 µM)
MIC [5]: 4 µg/mL (≈ 9.52 µM)
MIC [6]: 0.125 µg/mL (≈ 0.297 µM)
MIC [7]: 16 µg/mL (≈ 38.1 µM)
MIC [8]: 16 µg/mL (≈ 38.1 µM)
MIC [9]: 8 µg/mL (≈ 19 µM)
MIC [10]: 4 µg/mL (≈ 9.52 µM)
IC50 [11]: 15 nM
MIC [12]: 0.5 µg/mL (≈ 1.19 µM)

O=c1cc(NCC(CNCc2ccc(Cl)c(Cl)c2)OCc2ccccc2)[nH]c2ccccc12 (configuration not stated)
MIC [1]: 4 µg/mL (≈ 8.29 µM)
MIC [2]: 2 µg/mL (≈ 4.15 µM)
MIC [3]: 2 µg/mL (≈ 4.15 µM)
MIC [4]: 4 µg/mL (≈ 8.29 µM)
MIC [5]: 2 µg/mL (≈ 4.15 µM)
MIC [6]: 0.5 µg/mL (≈ 1.04 µM)
MIC [7]: 4 µg/mL (≈ 8.29 µM)
MIC [8]: 4 µg/mL (≈ 8.29 µM)
MIC [9]: 4 µg/mL (≈ 8.29 µM)
MIC [10]: 4 µg/mL (≈ 8.29 µM)
IC50 [11]: 24.7 nM
MIC [12]: 2 µg/mL (≈ 4.15 µM)

CC1(C)S[C@@H]2[C@H](NC(=O)[C@H](N)c3ccc(O)cc3)C(=O)N2[C@H]1C(=O)O [AMOXICILLIN]
MIC [1]: 0.25 µg/mL (≈ 0.684 µM)
MIC [2]: 64 µg/mL (≈ 175 µM)
MIC [3]: 0.25 µg/mL (≈ 0.684 µM)
MIC [4]: 0.125 µg/mL (≈ 0.342 µM)
MIC [5]: 0.125 µg/mL (≈ 0.342 µM)
MIC [6]: 8 µg/mL (≈ 21.9 µM)
MIC [7]: 0.125 µg/mL (≈ 0.342 µM)
MIC [8]: 0.25 µg/mL (≈ 0.684 µM)
MIC [9]: 0.125 µg/mL (≈ 0.342 µM)
MIC [10]: 0.125 µg/mL (≈ 0.342 µM)
MIC [12]: 64 µg/mL (≈ 175 µM)

CN(C)C(CNc1cc(=O)c2ccccc2[nH]1)CN(Cc1ccc(Cl)c(Cl)c1)Cc1ccc(Cl)c(Cl)c1 (configuration not stated)
MIC [1]: > 64 µg/mL
MIC [2]: > 64 µg/mL
MIC [4]: > 64 µg/mL
MIC [5]: > 64 µg/mL
MIC [6]: > 64 µg/mL
MIC [7]: > 64 µg/mL
MIC [8]: > 64 µg/mL
MIC [9]: > 64 µg/mL
MIC [10]: > 64 µg/mL
IC50 [11]: 131 nM
MIC [12]: > 64 µg/mL

CCOC(CNCc1ccc(Cl)c(Cl)c1)CNc1cc(=O)c2ccccc2[nH]1 (configuration not stated)
MIC [1]: 16 µg/mL (≈ 38.1 µM)
MIC [2]: 4 µg/mL (≈ 9.52 µM)
MIC [3]: 8 µg/mL (≈ 19 µM)
MIC [4]: 16 µg/mL (≈ 38.1 µM)
MIC [5]: 8 µg/mL (≈ 19 µM)
MIC [6]: 1 µg/mL (≈ 2.38 µM)
MIC [7]: 16 µg/mL (≈ 38.1 µM)
MIC [8]: 16 µg/mL (≈ 38.1 µM)
MIC [9]: 16 µg/mL (≈ 38.1 µM)
MIC [10]: 8 µg/mL (≈ 19 µM)
IC50 [11]: 30.3 nM
MIC [12]: 4 µg/mL (≈ 9.52 µM)

O=c1cc(NCC(CO)CNCc2ccc(Cl)c(Cl)c2)[nH]c2ccccc12 (configuration not stated)
MIC [1]: 16 µg/mL (≈ 39.4 µM)
MIC [2]: 8 µg/mL (≈ 19.7 µM)
MIC [3]: 16 µg/mL (≈ 39.4 µM)
MIC [4]: 32 µg/mL (≈ 78.8 µM)
MIC [5]: 16 µg/mL (≈ 39.4 µM)
MIC [6]: 2 µg/mL (≈ 4.92 µM)
MIC [7]: 64 µg/mL (≈ 158 µM)
MIC [8]: 64 µg/mL (≈ 158 µM)
MIC [9]: 32 µg/mL (≈ 78.8 µM)
MIC [10]: 16 µg/mL (≈ 39.4 µM)
IC50 [11]: 11.9 nM
MIC [12]: 8 µg/mL (≈ 19.7 µM)

C=CCOC(CNCc1ccc(Cl)c(Cl)c1)CNc1cc(=O)c2ccccc2[nH]1 (configuration not stated)
MIC [1]: 8 µg/mL (≈ 18.5 µM)
MIC [2]: 2 µg/mL (≈ 4.63 µM)
MIC [3]: 4 µg/mL (≈ 9.25 µM)
MIC [4]: 8 µg/mL (≈ 18.5 µM)
MIC [5]: 4 µg/mL (≈ 9.25 µM)
MIC [6]: 1 µg/mL (≈ 2.31 µM)
MIC [7]: 16 µg/mL (≈ 37 µM)
MIC [8]: 8 µg/mL (≈ 18.5 µM)
MIC [9]: 16 µg/mL (≈ 37 µM)
MIC [10]: 8 µg/mL (≈ 18.5 µM)
IC50 [11]: 29.4 nM
MIC [12]: 2 µg/mL (≈ 4.63 µM)

From ChEMBL document CHEMBL1152839, “2-[2-Substituted-3-(3,4-dichlorobenzylamino)propylamino]-1H-quinolin-4-ones as Staphylococcus aureus methionyl-tRNA synthetase inhibitors” (Eur J Med Chem, 2009)
